From ChEMBL document CHEMBL4311965, “Antimicrobial activity of amphipathic α,α-disubstituted β-amino amide derivatives against ESBL - CARBA producing multi-resistant bacteria; effect of halogenation, lipophilicity and cationic character” (Eur J Med Chem, 2019) come the findings set out here.

Series [1] relates to Staphylococcus aureus. In words: Antibacterial activity against Staphylococcus aureus ATCC 9144 cultured in MHB medium assessed as no bacterial growth incubated at 37 degC for 24 hrs by microdilution susceptibility test. Format: functional. The note with it: ATCC 9144, 24 h. Put shortly:
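Broth microdilution per CLSI M07-A9 with modifications. Inoculum about 2.5–3 x 10⁴ cells/mL in Mueller-Hinton broth, mixed 1:1 with test derivative. DMSO stocks diluted in double-distilled water, final DMSO <1%. Incubation 24 h at 37 °C (20 °C for C. glutamicum). Growth and sterility controls included; oxytetracycline reference.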
On the technique in general: Dilution methods test growth across graded concentrations, often in twofold steps.

A further series has as its system HepG2. In words: Cytotoxicity against human HepG2 cells assessed as reduction in cell viability incubated for 4 hrs by CellTiter 96 Aqueous One Solution Reagent based assay. As to conditions: HepG2, 4 h. The method in brief: (§1)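 HepG2 and MRC-5 cells seeded at 35 000 and 15 000 cells/well respectively, then held overnight at 37 °C, 5% CO₂. Compounds in serum-free MEM Earle's applied for 4 h. MTS reagent (CellTiter 96 AQueous One) added for a further 1 h, absorbance read at 485 nm. Survival expressed relative to medium (negative) and Triton X-100 (positive) controls.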

The test system of a further series is MRC5. Description: Cytotoxicity against human MRC5 cells assessed as reduction in cell viability incubated for 4 hrs by CellTiter 96 Aqueous One Solution Reagent based assay. As to conditions: MRC5, 4 h. Put shortly: as §1
The nature of series [2]: Selectivity index, ratio of EC50 for hemolytic activity against human RBC to MIC for antibacterial activity against Escherichia coli ATCC 25922. It counts as toxicity. The note with it: human red blood cells (RBC). The method in brief: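 Selectivity index is the RBC haemolysis EC50 divided by the MIC against the E. coli or S. aureus reference strain.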
Series [3] concerns Staphylococcus aureus. In words: Antibacterial activity against multidrug-resistant Staphylococcus aureus N315 cultured in MHB medium assessed as reduction in bacterial growth incubated for 24 hrs by microdilution susceptibility test. It counts as functional. The note with it: N315, 24 h. The method in brief:
(§2)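 Broth microdilution per CLSI M07-A9 (modified). Working solutions made from concentrated DMSO stocks kept at r.t., diluted in double-distilled water, final DMSO <1%. Inoculum 1–1.2 x 10⁶ cells/mL in Mueller-Hinton broth, mixed 1:1 with compound. 37 °C, 24 h, four parallels. Read as OD₆₀₀. Where precipitation left residual OD, the point of major OD decrease was taken as the inhibitory concentration.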

Series [4] concerns Staphylococcus aureus. Description: Antibacterial activity against multidrug-resistant Staphylococcus aureus NCTC 10442 cultured in MHB medium assessed as reduction in bacterial growth incubated for 24 hrs by microdilution susceptibility test. It counts as functional. The note with it: NCTC 10442, 24 h. The method in brief:
as §2

Series [5] has as its system Staphylococcus aureus. Description: Antibacterial activity against multidrug-resistant Staphylococcus aureus 85/2082 cultured in MHB medium assessed as reduction in bacterial growth incubated for 24 hrs by microdilution susceptibility test. It counts as functional. The note with it: 85/2082, 24 h. The method in brief: as §2
Series [6] deals with Enterococcus faecium. Description: Antibacterial activity against multidrug-resistant Enterococcus faecium 50901530 cultured in BHIB medium assessed as reduction in bacterial growth incubated for 24 hrs by microdilution susceptibility test. It counts as functional. The note with it: Enterococcus faecium, 50901530, 24 h. Put shortly: (§3)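 Enterococci grown in Brain Heart Infusion broth, otherwise broth microdilution per CLSI M07-A9 (modified). Concentrated DMSO stocks kept at r.t. and diluted in double-distilled water, final DMSO <1%. Inoculum 1–1.2 x 10⁶ cells/mL mixed 1:1 with compound. 37 °C, 24 h, four parallels. OD₆₀₀ read-out, lowest concentration with no growth.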

Series [7] concerns Enterococcus faecium. Description: Antibacterial activity against multidrug-resistant Enterococcus faecium 50758899 cultured in BHIB medium assessed as reduction in bacterial growth incubated for 24 hrs by microdilution susceptibility test. Format: functional. As to conditions: Enterococcus faecium, 50758899, 24 h. The method in brief:
as §3

Series [8] has as its system Enterococcus faecium. Description: Antibacterial activity against multidrug-resistant Enterococcus faecium TUH50-22 cultured in BHIB medium assessed as reduction in bacterial growth incubated for 24 hrs by microdilution susceptibility test. It counts as functional. As to conditions: TUH50-22, 24 h. Put shortly:
as §3

The test system of series [9] is Escherichia coli. In words: Antibacterial activity against multidrug-resistant Escherichia coli 50579417 producing oxcillinase-48 cultured in MHB medium assessed as reduction in bacterial growth incubated for 24 hrs by microdilution susceptibility test. The note with it: Escherichia coli, 50579417, 24 h. It counts as functional. Put shortly:
as §2

For series [10], the system named is Escherichia coli. In words: Antibacterial activity against multidrug-resistant Escherichia coli 50739822 producing New Delhi metallo-beta-lactamase-1 cultured in MHB medium assessed as reduction in bacterial growth incubated for 24 hrs by microdilution susceptibility test. Format: functional. The note with it: Escherichia coli, 50739822, 24 h. The method in brief:
as §2

The test system of another series is Pseudomonas aeruginosa. In words: Antibacterial activity against multidrug-resistant Pseudomonas aeruginosa K34-7 producing Verona integron encoded metallo beta-lactamse-2 cultured in MHB medium assessed as reduction in bacterial growth incubated for 24 hrs by microdilution susceptibility test. As to conditions: K34-7, 24 h. Format: functional. The method in brief:
as §2

Series [11] relates to Klebsiella pneumoniae. Description: Antibacterial activity against multidrug-resistant Klebsiella pneumoniae K66-45 producing New Delhi metallo-beta-lactamase-1 cultured in MHB medium assessed as reduction in bacterial growth incubated for 24 hrs by microdilution susceptibility test. Format: functional. The note with it: K66-45, 24 h. Put shortly:
as §2

Series [12] has as its system Klebsiella pneumoniae. In words: Antibacterial activity against multidrug-resistant Klebsiella pneumoniae 50625602 producing oxcillinase-245 cultured in MHB medium assessed as reduction in bacterial growth incubated for 24 hrs by microdilution susceptibility test. Format: functional. As to conditions: Klebsiella pneumoniae, 50625602, 24 h. The method in brief:
as §2

The test system of another series is Acinetobacter baumannii. In words: Antibacterial activity against multidrug-resistant Acinetobacter baumannii K63-58 producing oxcillinase-23 cultured in MHB medium assessed as reduction in bacterial growth incubated for 24 hrs by microdilution susceptibility test. Format: functional. As to conditions: K63-58, 24 h. Put shortly: as §2
A short description of series [13]: Drug metabolism in Sprague-Dawley rat liver microsomes assessed as CYP450-mediated deaminated form of N-(2-aminoethyl)-2-(aminomethyl)-3-(4-fluoro-1-naphthyl)-2-[(4-fluoro-1-naphthyl)methyl]propanamide metabolite formation incubated up to 3 hrs in presence of NADPH regenerating system by RP-HPLC-MS analysis. Format: ADME. The method in brief:
(§4)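 Substrate at 1 µL of 100 µM aqueous stock in 100 mM potassium phosphate, pH 7.4, with NADPH regenerating system. Pooled male Sprague–Dawley rat liver microsomes (20 mg/mL stock) added, then incubated at 37 °C. Sampled at 0–180 min and quenched with cold methanol containing propranolol internal standard. Analysed by RP-HPLC–HRMS in positive ESI mode. Metabolites confirmed by HCD MS2. Triplicate incubations.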

The nature of series [14]: Aqueous solubility of the compound in DMSO. It counts as physicochemical.
The nature of series [15]: Drug metabolism in Sprague-Dawley rat liver microsomes assessed as CYP450-mediated 4-[2-(aminomethyl)-3-[3,5-bis(trifluoromethyl)phenyl]-2-(4,5-dihydrooxazol-3-ium-2-yl)propyl]-2,6-bis(trifluoromethyl)phenol formation incubated up to 3 hrs in presence of NADPH regenerating system by RP-HPLC-MS analysis. Format: ADME. Put shortly:
as §4

A short description of series [16]: Drug metabolism in Sprague-Dawley rat liver microsomes assessed as CYP450-mediated 2-[[2-(aminomethyl)-3-[3,5-bis(trifluoromethyl)phenyl]-2-[[3,5-bis(trifluoromethyl)phenyl]methyl]propanoyl]amino]acetic acid formation incubated up to 3 hrs in presence of NADPH regenerating system by RP-HPLC-MS analysis. Format: ADME. Put shortly:
as §4
On the technique in general: Liver microsomes are vesicles of endoplasmic reticulum, rich in cytochrome P450 enzymes.

Series [17] is described as follows: Drug metabolism in Sprague-Dawley rat liver microsomes assessed as CYP450-mediated 4-[2-(aminomethyl)-3-(3,5-dibromophenyl)-2-(4,5-dihydrooxazol-3-ium-2-yl)propyl]-2,6-dibromo-phenol formation incubated up to 3 hrs in presence of NADPH regenerating system by RP-HPLC-MS analysis. Format: ADME. The method in brief: as §4

≈ marks a conversion by molar mass, not a printed value.

As usually defined, the MIC is the lowest concentration found to suppress growth. Broadly, the EC50 is the midpoint of the concentration-response curve. For the compound `NCCNC(=O)C(CN)(Cc1ccc(F)c2ccccc12)Cc1ccc(F)c2ccccc12`, the MIC with Staphylococcus aureus [1] amounted to 4 µg/mL (≈ 8.94 µM); in the series with Staphylococcus aureus [3], 16 µg/mL (≈ 35.8 µM); with Staphylococcus aureus [4], 8 µg/mL (≈ 17.9 µM); in the series on Staphylococcus aureus [5], 8 µg/mL (≈ 17.9 µM); with Enterococcus faecium [6] it was 16 µg/mL (≈ 35.8 µM); with Enterococcus faecium [7], 8 µg/mL (≈ 17.9 µM). In addition, the MIC with Enterococcus faecium [8] is 8 µg/mL (≈ 17.9 µM); with Escherichia coli [9], 8 µg/mL (≈ 17.9 µM); with Escherichia coli [10], 16 µg/mL (≈ 35.8 µM); in the series with Pseudomonas aeruginosa it was over 32 µg/mL; in the series on Klebsiella pneumoniae [11] it was 8 µg/mL (≈ 17.9 µM); in the series on Klebsiella pneumoniae [12] it was 8 µg/mL (≈ 17.9 µM). Further, the MIC in the series with Acinetobacter baumannii was 16 µg/mL (≈ 35.8 µM). The EC50 stood at 12 µg/mL (≈ 26.8 µM) in the series on HepG2 and 4 µg/mL (≈ 8.94 µM) in the series with MRC5. Also, the selectivity ratio in series [2] amounted to 19. Moreover, the Drug metabolism entry in series [13] is recorded as “Metabolite_Detected”. The solubility entry in [14] is “Soluble”.

For `NCCNC(=O)C(CN)(Cc1cc(C(F)(F)F)cc(C(F)(F)F)c1)Cc1cc(C(F)(F)F)cc(C(F)(F)F)c1`, the MIC in the series on Staphylococcus aureus [1] amounted to 4 µg/mL (≈ 6.86 µM); with Staphylococcus aureus [3] it was 16 µg/mL (≈ 27.4 µM); in the series with Staphylococcus aureus [4], 16 µg/mL (≈ 27.4 µM); with Staphylococcus aureus [5], 16 µg/mL (≈ 27.4 µM); in the series with Enterococcus faecium [6], 4 µg/mL (≈ 6.86 µM); with Enterococcus faecium [7], 4 µg/mL (≈ 6.86 µM). Besides, the MIC is 8 µg/mL (≈ 13.7 µM) with Enterococcus faecium [8]; 16 µg/mL (≈ 27.4 µM) with Escherichia coli [9]; 16 µg/mL (≈ 27.4 µM) with Escherichia coli [10]; over 32 µg/mL with Pseudomonas aeruginosa; 32 µg/mL (≈ 54.8 µM) in the series with Klebsiella pneumoniae [11]; 16 µg/mL (≈ 27.4 µM) in the series with Klebsiella pneumoniae [12]. The MIC in the series with Acinetobacter baumannii was determined as 8 µg/mL (≈ 13.7 µM). For the same compound, the EC50 in the series on HepG2 and in the series with MRC5 was 11 µg/mL (≈ 18.9 µM) in each case. Moreover, in [2], the selectivity ratio was found to be 12. The Drug metabolism result in series [15] and in series [16] was “Metabolite_Notdetected” in each case. The solubility result in series [14] is “Soluble”.

Take `NCCNC(=O)C(CN)(Cc1cc(Br)cc(Br)c1)Cc1cc(Br)cc(Br)c1`: the minimal inhibitory concentration (MIC) in the series with Staphylococcus aureus [1] is 2 µg/mL (≈ 3.19 µM); in the series with Staphylococcus aureus [3] it was 8 µg/mL (≈ 12.8 µM); with Staphylococcus aureus [4], 8 µg/mL (≈ 12.8 µM); in the series on Staphylococcus aureus [5] it was 8 µg/mL (≈ 12.8 µM); in the series with Enterococcus faecium [6], 8 µg/mL (≈ 12.8 µM); in the series on Enterococcus faecium [7], 8 µg/mL (≈ 12.8 µM). Moreover, the MIC in the series with Enterococcus faecium [8] is 8 µg/mL (≈ 12.8 µM); in the series with Escherichia coli [9] it was 8 µg/mL (≈ 12.8 µM); in the series with Escherichia coli [10], 8 µg/mL (≈ 12.8 µM); with Pseudomonas aeruginosa, over 32 µg/mL; in the series with Klebsiella pneumoniae [11] it was 32 µg/mL (≈ 51 µM); with Klebsiella pneumoniae [12] it was 8 µg/mL (≈ 12.8 µM). Besides, in the series with Acinetobacter baumannii, the MIC is 32 µg/mL (≈ 51 µM). Also, the EC50 in the series with HepG2 came to 13 µg/mL (≈ 20.7 µM); with MRC5 it was 17 µg/mL (≈ 27.1 µM). In addition, the selectivity ratio in series [2] worked out at 15. The Drug metabolism result in series [17] is “Metabolite_Notdetected”. Also, in series [14], the solubility entry is given as “Soluble”.
